In ChEMBL document CHEMBL2203205 (Eur J Med Chem, 2012):

Legend:
[1] = target: Muscarinic acetylcholine receptor M3 (Homo sapiens, UniProt P20309); test: Inhibition of muscarinic M3 receptor
Method in brief: (§1)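 Radioligand competition binding, run first as a single-concentration broad screen at […], then as concentration-response for follow-up targets, with the reference compound tested in parallel. Specific binding is total minus binding in excess unlabelled ligand, expressed as % of control specific binding. IC50 and Hill coefficient come from non-linear Hill-equation regression of competition curves built from mean replicate values.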

[2] = target: T1, Muscarinic acetylcholine receptor M2 (Homo sapiens, UniProt P08172); test: Inhibition of muscarinic M2 receptor; method in brief: as §1
T1 sequence (P08172 whole entry): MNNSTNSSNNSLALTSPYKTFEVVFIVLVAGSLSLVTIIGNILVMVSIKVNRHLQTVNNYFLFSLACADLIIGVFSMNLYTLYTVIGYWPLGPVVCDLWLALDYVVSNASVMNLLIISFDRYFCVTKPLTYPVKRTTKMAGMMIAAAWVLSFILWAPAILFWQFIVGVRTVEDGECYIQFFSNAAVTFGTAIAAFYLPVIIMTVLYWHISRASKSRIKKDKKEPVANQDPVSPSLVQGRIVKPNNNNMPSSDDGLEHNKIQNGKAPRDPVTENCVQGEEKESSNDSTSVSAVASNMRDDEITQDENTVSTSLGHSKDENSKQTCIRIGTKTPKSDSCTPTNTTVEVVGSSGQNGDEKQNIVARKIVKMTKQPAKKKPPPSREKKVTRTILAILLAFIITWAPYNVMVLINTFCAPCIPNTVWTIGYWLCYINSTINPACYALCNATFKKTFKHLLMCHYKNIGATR

[3] = Tmax in Sprague-Dawley rat at 10 mg/kg, po; format: ADME, organism-based; set-up: dose 10 mg/kg, route oral; settings: in vivo
Method in brief: (§2)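 Male Sprague-Dawley rats dosed intravenously (3 mg/kg) and orally (10 mg/kg). PK parameters came from non-compartmental analysis of plasma concentration vs time curves.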

[4] = target: 5-hydroxytryptamine receptor 1B (Homo sapiens, UniProt P28222); test: Inhibition of 5HT1B receptor; method in brief: as §1
[5] = AUC in Sprague-Dawley rat at 3 mg/kg, iv; format: ADME, organism-based; set-up: dose 3 mg/kg, route intravenous; settings: plasma; method in brief: as §2
[6] = target: T2, Voltage-gated inwardly rectifying potassium channel KCNH2 (Homo sapiens, UniProt Q12809); test: Inhibition of human recombinant ERG expressed in HEK293 cells up to 100 uM after 5 to 10 mins by conventional whole-cell patch clamp assay; format: cell-based
Method in brief: (§3)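 Conventional whole-cell patch clamp on HEK-293 cells stably expressing hERG, cultured 1–7 days in DMEM/GlutaMax-1 + 10% FBS on collagen-coated dishes. Holding potential was −80 mV. Compound was superfused 5–10 min per concentration at rt (22–24 °C). Tail current amplitude was measured before and after superfusion. IC50 came from a logistic fit of the concentration-response.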

Rattus norvegicus = test: Analgesic activity in rat L5 and L6 spinal nerve ligation model assessed as reversal of thermal hyperalgesia at 30 mg/kg, ip after 60 mins; format: functional; settings: route intraperitoneal
[7] = target: T3, Alpha-2A adrenergic receptor (Homo sapiens, UniProt P08913); test: Inhibition of alpha2A adrenergic receptor; method in brief: as §1
T3 sequence (P08913 whole entry): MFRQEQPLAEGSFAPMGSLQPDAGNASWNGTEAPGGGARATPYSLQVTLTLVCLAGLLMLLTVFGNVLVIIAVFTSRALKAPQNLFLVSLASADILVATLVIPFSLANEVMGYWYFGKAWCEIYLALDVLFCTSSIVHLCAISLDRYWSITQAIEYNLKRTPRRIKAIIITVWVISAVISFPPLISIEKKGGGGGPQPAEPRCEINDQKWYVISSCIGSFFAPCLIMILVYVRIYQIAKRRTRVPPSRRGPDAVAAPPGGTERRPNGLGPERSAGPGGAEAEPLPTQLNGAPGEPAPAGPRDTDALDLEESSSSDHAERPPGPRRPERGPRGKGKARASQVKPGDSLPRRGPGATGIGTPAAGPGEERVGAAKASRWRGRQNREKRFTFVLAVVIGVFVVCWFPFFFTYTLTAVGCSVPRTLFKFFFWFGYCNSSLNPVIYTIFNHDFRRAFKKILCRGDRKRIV

[8] = target: T4, Alpha-1B adrenergic receptor (Homo sapiens, UniProt P35368); test: Inhibition of alpha1B adrenergic receptor; method in brief: as §1
T4 sequence (P35368 whole entry): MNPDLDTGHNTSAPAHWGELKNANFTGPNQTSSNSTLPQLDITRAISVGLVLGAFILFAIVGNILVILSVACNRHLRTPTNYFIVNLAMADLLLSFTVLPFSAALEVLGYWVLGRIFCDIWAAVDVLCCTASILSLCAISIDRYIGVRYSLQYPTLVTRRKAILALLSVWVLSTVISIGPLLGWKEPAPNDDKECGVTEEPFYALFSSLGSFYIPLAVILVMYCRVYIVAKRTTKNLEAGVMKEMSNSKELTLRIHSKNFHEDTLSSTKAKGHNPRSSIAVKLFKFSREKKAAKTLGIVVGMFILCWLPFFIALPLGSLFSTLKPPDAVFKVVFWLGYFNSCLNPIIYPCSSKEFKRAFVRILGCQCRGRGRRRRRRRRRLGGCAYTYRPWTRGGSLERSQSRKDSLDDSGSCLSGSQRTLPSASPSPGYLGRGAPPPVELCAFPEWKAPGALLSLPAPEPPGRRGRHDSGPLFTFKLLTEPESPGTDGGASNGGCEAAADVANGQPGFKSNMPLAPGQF

[9] = target: T5, Alpha-1D adrenergic receptor (Homo sapiens, UniProt P25100); test: Inhibition of alpha1D adrenergic receptor; method in brief: as §1
T5 sequence (P25100 whole entry): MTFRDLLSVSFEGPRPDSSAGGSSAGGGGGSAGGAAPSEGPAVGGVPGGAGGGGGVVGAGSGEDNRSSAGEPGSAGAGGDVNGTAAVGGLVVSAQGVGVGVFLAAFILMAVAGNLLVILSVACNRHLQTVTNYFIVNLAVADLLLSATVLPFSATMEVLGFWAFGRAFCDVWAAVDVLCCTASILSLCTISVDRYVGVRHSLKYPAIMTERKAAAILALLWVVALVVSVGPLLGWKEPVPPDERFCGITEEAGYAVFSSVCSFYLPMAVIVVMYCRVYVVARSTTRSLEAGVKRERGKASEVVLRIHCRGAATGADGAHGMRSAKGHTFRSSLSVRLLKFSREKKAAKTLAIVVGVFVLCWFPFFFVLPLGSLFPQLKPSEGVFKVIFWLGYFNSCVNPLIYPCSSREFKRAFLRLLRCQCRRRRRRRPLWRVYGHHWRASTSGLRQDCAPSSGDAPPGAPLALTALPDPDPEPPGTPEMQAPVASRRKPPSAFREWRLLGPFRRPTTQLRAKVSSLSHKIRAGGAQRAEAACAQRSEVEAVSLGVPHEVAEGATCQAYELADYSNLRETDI

[10] = target: T2, Voltage-gated inwardly rectifying potassium channel KCNH2; test: Inhibition of human recombinant ERG expressed in HEK293 cells after 5 to 10 mins by conventional whole-cell patch clamp assay; format: cell-based; method in brief: as §3
[11] = Half life in Sprague-Dawley rat at 10 mg/kg, po; format: ADME, organism-based; set-up: dose 10 mg/kg, route oral; settings: in vivo; method in brief: as §2

T2 sequence (Q12809 whole entry, the tested form may be a part): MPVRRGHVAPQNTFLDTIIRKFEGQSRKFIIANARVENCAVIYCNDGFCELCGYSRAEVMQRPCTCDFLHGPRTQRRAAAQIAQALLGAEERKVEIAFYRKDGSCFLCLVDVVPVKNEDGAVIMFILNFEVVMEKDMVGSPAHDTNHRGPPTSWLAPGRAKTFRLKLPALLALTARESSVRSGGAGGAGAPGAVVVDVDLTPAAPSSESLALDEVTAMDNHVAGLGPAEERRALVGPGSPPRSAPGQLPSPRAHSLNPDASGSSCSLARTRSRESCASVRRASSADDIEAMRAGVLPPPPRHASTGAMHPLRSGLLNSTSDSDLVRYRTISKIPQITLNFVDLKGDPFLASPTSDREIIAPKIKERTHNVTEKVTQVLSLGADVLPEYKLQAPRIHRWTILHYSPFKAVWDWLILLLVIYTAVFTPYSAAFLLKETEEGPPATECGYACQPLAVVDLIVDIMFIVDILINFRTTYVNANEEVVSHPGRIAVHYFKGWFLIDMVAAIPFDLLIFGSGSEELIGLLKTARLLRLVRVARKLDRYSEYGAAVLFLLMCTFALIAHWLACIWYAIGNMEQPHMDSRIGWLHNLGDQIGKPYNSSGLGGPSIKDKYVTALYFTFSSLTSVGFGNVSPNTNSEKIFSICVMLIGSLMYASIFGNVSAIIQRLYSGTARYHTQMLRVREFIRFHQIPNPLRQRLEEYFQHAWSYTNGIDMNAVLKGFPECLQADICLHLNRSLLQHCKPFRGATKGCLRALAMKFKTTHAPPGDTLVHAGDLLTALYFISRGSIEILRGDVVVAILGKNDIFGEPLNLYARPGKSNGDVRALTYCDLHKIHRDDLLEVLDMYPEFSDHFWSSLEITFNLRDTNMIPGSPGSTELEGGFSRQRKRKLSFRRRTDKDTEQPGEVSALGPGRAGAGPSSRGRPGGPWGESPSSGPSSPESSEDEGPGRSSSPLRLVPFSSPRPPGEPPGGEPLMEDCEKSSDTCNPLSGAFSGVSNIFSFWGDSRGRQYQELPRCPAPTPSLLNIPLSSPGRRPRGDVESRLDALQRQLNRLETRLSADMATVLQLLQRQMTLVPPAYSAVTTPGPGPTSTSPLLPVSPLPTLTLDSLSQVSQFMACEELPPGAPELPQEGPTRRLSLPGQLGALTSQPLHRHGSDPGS
5-hydroxytryptamine receptor 1B, sequence (P28222 whole entry): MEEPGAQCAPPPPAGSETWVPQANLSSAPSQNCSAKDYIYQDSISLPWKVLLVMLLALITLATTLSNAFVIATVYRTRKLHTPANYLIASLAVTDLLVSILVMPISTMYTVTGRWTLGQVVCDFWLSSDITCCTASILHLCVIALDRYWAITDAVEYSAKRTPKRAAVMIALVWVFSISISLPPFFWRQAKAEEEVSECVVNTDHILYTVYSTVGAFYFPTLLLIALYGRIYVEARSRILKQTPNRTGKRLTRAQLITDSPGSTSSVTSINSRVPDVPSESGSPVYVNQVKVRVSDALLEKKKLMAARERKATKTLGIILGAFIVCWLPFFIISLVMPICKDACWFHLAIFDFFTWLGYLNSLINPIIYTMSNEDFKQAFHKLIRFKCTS
Muscarinic acetylcholine receptor M3, sequence (P20309 whole entry): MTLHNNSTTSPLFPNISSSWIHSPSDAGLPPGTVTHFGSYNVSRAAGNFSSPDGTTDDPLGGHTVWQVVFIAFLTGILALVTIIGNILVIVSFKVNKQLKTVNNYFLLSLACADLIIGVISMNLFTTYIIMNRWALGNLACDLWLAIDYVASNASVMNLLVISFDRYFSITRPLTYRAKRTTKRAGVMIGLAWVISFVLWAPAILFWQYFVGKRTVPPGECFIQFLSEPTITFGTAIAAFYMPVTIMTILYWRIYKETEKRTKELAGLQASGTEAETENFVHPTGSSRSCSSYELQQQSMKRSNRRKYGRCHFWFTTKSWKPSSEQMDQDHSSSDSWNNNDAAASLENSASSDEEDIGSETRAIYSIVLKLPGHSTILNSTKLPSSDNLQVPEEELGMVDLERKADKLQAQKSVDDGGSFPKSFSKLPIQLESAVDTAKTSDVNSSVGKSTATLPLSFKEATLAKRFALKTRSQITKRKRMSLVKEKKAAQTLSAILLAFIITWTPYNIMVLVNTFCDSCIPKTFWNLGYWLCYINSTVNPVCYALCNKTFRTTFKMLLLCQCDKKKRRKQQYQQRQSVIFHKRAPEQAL

N=C(Nc1ccc2c(c1)CCN2C1CCNCC1)c1cccs1
IC50 [1]: 4.5 µM | IC50 [2]: 3.6 µM | Tmax [3]: 2 h | IC50 [4]: 2.2 µM | AUC [5]: 95.2 ng·h/mL | inhibition (INH) [6]: Not Active | Activity (Rattus norvegicus): 71% | IC50 [7]: 24 µM | IC50 [8]: 1.8 µM | IC50 [9]: 2.2 µM | IC50 [10]: > 100 µM | half-life [11]: 12 h
